Results published in ChEMBL document CHEMBL1126619, “Design of thymidylate synthase inhibitors using protein crystal structures: the synthesis and biological evaluation of a novel class of 5-substituted quinazolinones” (J Med Chem, 1993).

Tests used:
L1210 [1] = assay: Inhibition of mouse L1210 (murine leukemia) cell growth measured using a modification of the MTT36 colorimetric assay of Mosmann; format: functional, cell-based
Thymidylate synthase [2] = biological target: T1, Thymidylate synthase (Homo sapiens, UniProt P04818); assay: Compound was tested for TS activity against human Thymidylate synthase by tight binding kinetics
GC3/MTK- = assay: Inhibition of cellular growth in human adenocarcinoma cell line (GC3/M TK) deficient in thymidine kinase; format: functional, cell-based
L1210 [3] = assay: The ratio of IC50 of the inhibitor (assayed in L1210 cells) in presence and absence of thymidine; format: functional, Mus musculus
Method in brief: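 Murine L1210 leukemia cells grown in RPMI-1640 with 5% fetal calf serum and 0.5% DMSO, seeded at 1000 cells/well, over nine 2-fold serial dilutions of compound, with or without 10 μM thymidine replenished daily over 3 days.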

CCRF-CEM = assay: Inhibition of human lymphoblastic leukemia (CCRF-CEM) cell growth measured using a modification of the MTT36 colorimetric assay of Mosmann; format: functional, cell-based
Thymidylate synthase [4] = biological target: T1, Thymidylate synthase; assay: (§1) Inhibition of human Thymidylate synthase
Thymidylate synthase [5] = biological target: T2, Thymidylate synthase (Escherichia coli, UniProt C3SWJ7); assay: (§2) Inhibition of purified Escherichia coli Thymidylate synthase
Thymidylate synthase [6] = biological target: T1, Thymidylate synthase; assay: as §1; remark: listed apart in the source
Thymidylate synthase [7] = biological target: T2, Thymidylate synthase; assay: as §2; remark: listed apart in the source
[8] = Partition coefficient (logP); format: physicochemical; conditions: octanol/water

T2 sequence (C3SWJ7 whole entry): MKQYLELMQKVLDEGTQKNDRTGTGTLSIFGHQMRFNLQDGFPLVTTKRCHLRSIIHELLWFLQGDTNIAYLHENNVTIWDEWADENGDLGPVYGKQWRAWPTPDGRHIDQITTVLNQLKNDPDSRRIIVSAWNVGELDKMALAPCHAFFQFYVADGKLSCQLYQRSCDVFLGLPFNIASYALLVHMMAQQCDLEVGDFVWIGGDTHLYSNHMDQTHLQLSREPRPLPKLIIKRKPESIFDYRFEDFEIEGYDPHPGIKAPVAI
T1 sequence (P04818 whole entry): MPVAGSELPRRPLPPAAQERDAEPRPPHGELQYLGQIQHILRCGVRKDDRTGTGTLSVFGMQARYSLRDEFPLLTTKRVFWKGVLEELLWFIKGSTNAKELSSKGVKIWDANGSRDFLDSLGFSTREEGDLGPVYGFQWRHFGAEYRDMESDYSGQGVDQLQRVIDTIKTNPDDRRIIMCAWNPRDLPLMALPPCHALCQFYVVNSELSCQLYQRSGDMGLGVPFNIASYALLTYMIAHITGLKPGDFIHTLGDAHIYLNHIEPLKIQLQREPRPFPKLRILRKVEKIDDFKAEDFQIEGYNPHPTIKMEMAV

Row | Structure (SMILES) | IC50 (L1210 [1]) [nM] | IC50 (CCRF-CEM) [µM] | Ki (Thymidylate synthase [4]) [nM] | Ki (Thymidylate synthase [5]) [nM] | Ki (Thymidylate synthase [6]) [nM] | Ki (Thymidylate synthase [7]) [nM] | logP [8] | Ki (Thymidylate synthase [2]) [nM] | IC50 (GC3/MTK-) [µM] | Thymidine shift (L1210 [3])
1 | Cc1nc(O)c2c(Sc3ccc(C(=O)N[C@H](CCC(=O)O)C(=O)O)cc3)c(C)ccc2n1 | 1050 | 0.99 |  |  |  |  |  | 1.31 | 4.1 | >22
2 | Cc1nc(O)c2c(Sc3ccnnc3)c(C)ccc2n1 |  |  | 87 | 1100 |  | 600 |  |  | > 12.5 | 
3 | Cc1nc(O)c2c(Oc3ccccc3)cccc2n1 | > 50000 | > 50 | > 100000 |  |  | > 100000 |  |  |  | 
4 | Cc1nc(O)c2c(Sc3ccnc(C(F)(F)F)c3)c(C)ccc2n1 |  |  | 70 | 540 |  | 230 |  |  |  | 
5 | COc1ccc2nc(C)nc(O)c2c1Sc1ccncc1 | 21000 | 26 |  | 3900 |  | 1500 |  |  | 32 | 
6 | Cc1nc2ccc(C)c(Sc3ccc(S(=O)(=O)c4ccccc4)cc3)c2c(=O)[nH]1 | 1800 | 2.1 |  |  |  |  | 4.67 |  | 4.5 | 
7 | Cc1nc(O)c2c(Sc3ccccn3)cccc2n1 | > 50000 | > 50 | 120000 | > 80000 | 190000 | > 80000 |  |  | > 50 | 1
8 | Cc1nc(O)c2c(Sc3ccncc3)c(O)ccc2n1 | > 50000 | > 50 | 8800 | 190000 |  | 51000 |  |  | > 50 | 1
9 | Cc1ccc2nc(N)nc(O)c2c1Sc1ccnnc1 | 1600 | 0.88 | 13 |  |  |  |  |  | 1.5 | 17.6
10 | Cc1ccc2nc(N)nc(O)c2c1Sc1ccc(C(=O)N[C@H](CCC(=O)O)C(=O)O)cc1 | 2500 | 0.52 |  |  |  |  |  | 0.124 | 1.7 | ~8
11 | Cc1ccc2nc(N)nc(O)c2c1Sc1ccnc(C(F)(F)F)c1 | 1800 | > 2 | 28 |  | 24 |  |  |  | > 2 | >5
12 | Cc1nc(O)c2c(Sc3cccnc3)c(C)ccc2n1 | > 2500 | > 2.5 | 310 | 9300 | 1100 | 1700 |  |  | > 2.5 | 

The next lines start with results.

Row | IC50 (L1210 [1]) [nM] | IC50 (CCRF-CEM) [µM] | Ki (Thymidylate synthase [4]) [nM] | Ki (Thymidylate synthase [5]) [nM] | Ki (Thymidylate synthase [6]) [nM] | Ki (Thymidylate synthase [7]) [nM] | logP [8] | Structure (SMILES) | Ki (Thymidylate synthase [2]) [nM] | IC50 (GC3/MTK-) [µM] | Thymidine shift (L1210 [3])
13 |  |  | 37 | 710 | 46 | 280 |  | COc1cc(Sc2c(C)ccc3nc(C)nc(O)c23)ccn1 |  | > 5 | 
14 | 50000 | > 50 | 141 |  | 65 |  |  | Cc1nc(O)c2c(Sc3ccc(C(=O)O)cc3)c(C)ccc2n1 |  | > 50 | >5
15 |  | > 26.9 | 960 | 30000 |  | 10000 |  | Cc1nc(O)c2c(Sc3ccncc3)cccc2n1 |  | > 26.9 | 
16 | 3000 | 2.9 | 56 | 730 | 78 | 490 | 3.29 | Cc1nc(O)c2c(Sc3ccc([N+](=O)[O-])cc3)c(C)ccc2n1 |  | > 4 | 3.3
17 | > 4200 | > 4.2 | > 10000 |  |  | > 10000 |  | Cc1nc(O)c2c(Sc3ccccc3)cccc2n1 |  |  | 
18 | > 10000 | > 10 | 200 |  | 590 |  |  | CCc1ccc2nc(C)nc(O)c2c1Sc1ccncc1 |  | > 10 | ~10
19 | 1000 | 0.81 |  | 140 |  | 49 |  | Cc1ccc2nc(N)[nH]c(=O)c2c1Sc1ccncc1 [NOLATREXED] |  | 1 | 
20 | 3500 | 5.2 | 93 | 820 | 58 | 500 | 2.16 | Cc1nc(O)c2c(Sc3ccncc3)c(C)ccc2n1 |  | 6 | >14
21 | 4050 | 10.5 | 80 |  | 58 |  |  | Cc1nc(O)c2c(Sc3ccnc(N(C)C)c3)c(C)ccc2n1 |  | 18 | 4.25
22 | 4200 | 4.2 | 39 | 530 | 66 | 240 |  | Cc1cc(Sc2c(C)ccc3nc(C)nc(O)c23)ccn1 |  | 5 | 
23 | 1300 | 2.1 | 20 |  | 18 |  |  | Nc1nc(O)c2c(Sc3ccncc3)c(Cl)ccc2n1 |  | 2.05 | ~14
24 | 1800 | 4.9 | 32 |  | 50 |  |  | Cc1ccc2nc(N)nc(O)c2c1Sc1ccnc(N(C)C)c1 |  | 5.2 | >20
